According to article PMC8268672 (Bioorganic Chemistry, 2021):
Converted amounts (≈) assume the structure as drawn.

How the values were obtained:
Format in all cases: cell-based
[1] = system: Aspergillus fumigatus (NCIM 2081); assay: Agar disk diffusion, inhibition zone; conditions: 100 µg/8 mm disc, triplicate, mean ± SD
[2] = system: Cryptococcus neoformans (ATCC 9011); assay: Agar disk diffusion, inhibition zone; conditions: 100 µg/8 mm disc, triplicate, mean ± SD
[3] = system: Klebsiella aerogenes (NCIM-2098); assay: Agar disk diffusion, inhibition zone; conditions: 100 µg/8 mm disc, triplicate, mean ± SD
[4] = system: Staphylococcus aureus (ATCC 29213); assay: Agar disk diffusion, inhibition zone; conditions: 100 µg/8 mm disc, triplicate, mean ± SD
Outline: (§1)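 Agar disk diffusion on Mueller-Hinton agar plates seeded with a standard bacterial suspension. Test compound stock in DMSO, diluted with distilled water; 8 mm sterile filter-paper discs soaked in the solution. Ampicillin was the reference. Plates incubated at 35 °C for 24 h, in triplicate. Read-out is the average inhibition-zone diameter (mm) around each disc.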

[5] = system: Escherichia coli (ATCC 8739); assay: MIC, broth microdilution; conditions: ATCC8739, read-out: Minimum inhibitory concentration (MIC), EC
Outline: (§2)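 Broth microdilution per CLSI in Mueller-Hinton broth, using two-fold serial dilutions of test compound and reference drugs from 512 to 0.25. Bacterial broth cultures were grown 2-6 h to 0.5 McFarland turbidity, then diluted with sterile solution to the final inoculum. MIC is reported in µg/mL.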

[6] = system: Bacillus cereus (NCIM-2458); assay: MIC, broth microdilution; conditions: NCIM2458, read-out: Minimum inhibitory concentration (MIC), BC
Outline: as §2

[7] = system: Lactobacillus casei (NCIM-2651); assay: Agar disk diffusion, inhibition zone; conditions: 100 µg/8 mm disc, triplicate, mean ± SD
[8] = system: Salmonella typhimurium (NCIM-2501); assay: Agar disk diffusion, inhibition zone; conditions: 100 µg/8 mm disc, triplicate, mean ± SD
[9] = system: Streptococcus pneumonia (ATCC 49619); assay: Agar disk diffusion, inhibition zone; conditions: 100 µg/8 mm disc, triplicate, mean ± SD
[10] = system: Aspergillus niger (NCIM 2191); assay: MIC, broth microdilution; conditions: NCIM2191, read-out: Minimum inhibitory concentration (MIC), AN
Outline: (§3)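 Antifungal MICs by CLSI broth microdilution in Sabouraud liquid medium. Test compounds and standard drugs are serially diluted two-fold from 512 to 0.25. The fungal broth culture is grown 24 h at 35 °C to a 0.5 McFarland turbidity, then adjusted with sterile solution to the final inoculum.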

[11] = system: Bacillus cereus (NCIM-2458); assay: Agar disk diffusion, inhibition zone; conditions: 100 µg/8 mm disc, triplicate, mean ± SD
[12] = system: Aspergillus fumigatus (NCIM 2081); assay: MIC, broth microdilution; conditions: NCIM2081, read-out: Minimum inhibitory concentration (MIC), AF
Outline: as §3

[13] = system: Pseudomonas aeruginosa (MCCB 0035); assay: Agar disk diffusion, inhibition zone; conditions: 100 µg/8 mm disc, triplicate, mean ± SD
[14] = system: Escherichia coli (ATCC 8739); assay: Agar disk diffusion, inhibition zone; conditions: 100 µg/8 mm disc, triplicate, mean ± SD
Outline: as §1

[15] = system: Candida albicans (NCIM 2087); assay: Agar disk diffusion, inhibition zone; conditions: 100 µg/8 mm disc, triplicate, mean ± SD
[16] = system: Pseudomonas aeruginosa (MCCB 0035); assay: MIC, broth microdilution; conditions: read-out: Minimum inhibitory concentration (MIC), PA
Outline: as §2

[17] = system: Candida albicans (NCIM 2087); assay: MIC, broth microdilution; conditions: NCIM2087, read-out: Minimum inhibitory concentration (MIC), CA
Outline: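 CLSI broth microdilution in Sabouraud liquid medium, with test compound two-fold serially diluted from 512 to 0.25. Fungal broth culture grown 24 h at 35 °C to 0.5 McFarland turbidity, then adjusted with sterile solution to a final […] inoculum. MIC expressed in µg/mL.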

[18] = system: Staphylococcus aureus (ATCC 29213); assay: MIC, broth microdilution; conditions: ATCC29213, read-out: Minimum inhibitory concentration (MIC), SA
Outline: (§4)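 Antibacterial MICs by CLSI broth microdilution in Mueller-Hinton broth. Test compounds and standard drugs are serially diluted two-fold from 512 to 0.25. The bacterial broth culture is grown 2-6 h to a 0.5 McFarland turbidity, then adjusted with sterile solution to the final inoculum.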

[19] = system: Cryptococcus neoformans (ATCC 9011); assay: MIC, broth microdilution; conditions: ATCC9011, read-out: Minimum inhibitory concentration (MIC), CN
Outline: as §3

[20] = system: Aspergillus niger (NCIM 2191); assay: Agar disk diffusion, inhibition zone; conditions: 100 µg/8 mm disc, triplicate, mean ± SD
Outline: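 For the fungal strain, discs soaked in test compound solution (DMSO stock diluted with distilled water) sat on seeded Mueller-Hinton agar. Clotrimazole was the reference. Incubation ran 48 h at 35 °C, in triplicate. Zone of growth inhibition recorded in mm as the mean diameter around each disc.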

[21] = system: Klebsiella aerogenes (NCIM-2098); assay: MIC, broth microdilution; conditions: NCIM2098, read-out: Minimum inhibitory concentration (MIC), KA
Outline: as §4

SMILES: Cc1ccc(S(=O)(=O)N2C(=O)CSC2c2ccccc2Br)cc1 (stereo not drawn) [5b, 2-(2-Bromophenyl)-3-[(4-methylphenyl)sulfonyl]-1,3-thiazolidin-4-one]
- Diameter of growth inhibition zone, AF [1]: 10 ± 0.9 mm
- Diameter of growth inhibition zone, CN [2]: 7.2 ± 0.3 mm
- Diameter of growth inhibition zone, KA [3]: 10 ± 0.5 mm
- Diameter of growth inhibition zone, SA [4]: 16 ± 1.1 mm
- MIC [5]: 16 µg/mL (≈ 38.8 µM)
- MIC [6]: 64 µg/mL (≈ 155 µM)
- Diameter of growth inhibition zone, LC [7]: 10 ± 0.6 mm
- Diameter of growth inhibition zone, ST [8]: 12 ± 0.7 mm
- Diameter of growth inhibition zone, SP [9]: 08 ± 0.7 mm
- MIC [10]: 64 µg/mL (≈ 155 µM)
- Diameter of growth inhibition zone, BC [11]: 10 ± 0.34 mm
- MIC [12]: 64 µg/mL (≈ 155 µM)
- Diameter of growth inhibition zone, PA [13]: 15 ± 0.93 mm
- Diameter of growth inhibition zone, EC [14]: 14 ± 0.56 mm
- Diameter of growth inhibition zone, CA [15]: 11.6 ± 0.65 mm
- MIC [16]: 32 µg/mL (≈ 77.6 µM)
- MIC [17]: 32 µg/mL (≈ 77.6 µM)
- MIC [18]: 32 µg/mL (≈ 77.6 µM)
- MIC [19]: 128 µg/mL (≈ 310 µM)
- Diameter of growth inhibition zone, AN [20]: 10.8 ± 0.51 mm
- MIC [21]: 64 µg/mL (≈ 155 µM)

SMILES: Cc1ccc(S(=O)(=O)N2C(=O)CSC2c2ccc(Br)cc2)cc1 (stereo not drawn) [5d, 2-(4-Bromophenyl)-3-[(4-methylphenyl)sulfonyl]-1,3-thiazolidin-4-one]
- Diameter of growth inhibition zone, AF [1]: 9.8 ± 0.5 mm
- Diameter of growth inhibition zone, CN [2]: 17 ± 1.0 mm
- Diameter of growth inhibition zone, KA [3]: 18 ± 0.3 mm
- Diameter of growth inhibition zone, SA [4]: 21 ± 2.3 mm
- MIC [5]: 4 µg/mL (≈ 9.7 µM)
- MIC [6]: 32 µg/mL (≈ 77.6 µM)
- Diameter of growth inhibition zone, LC [7]: 18 ± 0.44 mm
- Diameter of growth inhibition zone, ST [8]: 14 ± 0.6 mm
- Diameter of growth inhibition zone, SP [9]: 10 ± 1.6 mm
- MIC [10]: 32 µg/mL (≈ 77.6 µM)
- Diameter of growth inhibition zone, BC [11]: 12 ± 0.4 mm
- MIC [12]: 16 µg/mL (≈ 38.8 µM)
- Diameter of growth inhibition zone, PA [13]: 20 ± 1.1 mm
- Diameter of growth inhibition zone, EC [14]: 20 ± 0.9 mm
- Diameter of growth inhibition zone, CA [15]: 12.9 ± 0.5 mm
- MIC [16]: 4 µg/mL (≈ 9.7 µM)
- MIC [17]: 16 µg/mL (≈ 38.8 µM)
- MIC [18]: 16 µg/mL (≈ 38.8 µM)
- MIC [19]: 32 µg/mL (≈ 77.6 µM)
- Diameter of growth inhibition zone, AN [20]: 11.8 ± 0.66 mm
- MIC [21]: 8 µg/mL (≈ 19.4 µM)

SMILES: Cc1ccc(S(=O)(=O)N2C(=O)CSC2c2cccc(Cl)c2)cc1 (stereo not drawn) [5f, 2-(3-Chlorophenyl)-3-[(4-methylphenyl)sulfonyl]-1,3-thiazolidin-4-one]
- Diameter of growth inhibition zone, AF [1]: 11.8 ± 1.5 mm
- Diameter of growth inhibition zone, CN [2]: 10 ± 0.7 mm
- Diameter of growth inhibition zone, KA [3]: 18 ± 0.23 mm
- Diameter of growth inhibition zone, SA [4]: 20 ± 1.2 mm
- MIC [5]: 8 µg/mL (≈ 21.7 µM)
- MIC [6]: 32 µg/mL (≈ 87 µM)
- Diameter of growth inhibition zone, LC [7]: 14 ± 0.6 mm
- Diameter of growth inhibition zone, ST [8]: 14 ± 0.2 mm
- Diameter of growth inhibition zone, SP [9]: 18 ± 0.7 mm
- MIC [10]: 16 µg/mL (≈ 43.5 µM)
- Diameter of growth inhibition zone, BC [11]: 12 ± 2.2 mm
- MIC [12]: 64 µg/mL (≈ 174 µM)
- Diameter of growth inhibition zone, PA [13]: 18 ± 0.56 mm
- Diameter of growth inhibition zone, EC [14]: 18 ± 0.23 mm
- Diameter of growth inhibition zone, CA [15]: 12 ± 0.35 mm
- MIC [16]: 16 µg/mL (≈ 43.5 µM)
- MIC [17]: 16 µg/mL (≈ 43.5 µM)
- MIC [18]: 32 µg/mL (≈ 87 µM)
- MIC [19]: 32 µg/mL (≈ 87 µM)
- Diameter of growth inhibition zone, AN [20]: 11.2 ± 0.6 mm
- MIC [21]: 8 µg/mL (≈ 21.7 µM)

SMILES: Cc1ccc(S(=O)(=O)N2C(=O)CSC2c2cccc(F)c2)cc1 (stereo not drawn) [5i, 2-(3-Fluorophenyl)-3-[(4-methylphenyl)sulfonyl]-1,3-thiazolidin-4-one]
- Diameter of growth inhibition zone, AF [1]: 15 ± 0.6 mm
- Diameter of growth inhibition zone, CN [2]: 14 ± 1.3 mm
- Diameter of growth inhibition zone, KA [3]: 12 ± 0.4 mm
- Diameter of growth inhibition zone, SA [4]: 17 ± 0.53 mm
- MIC [5]: 16 µg/mL (≈ 45.5 µM)
- MIC [6]: 16 µg/mL (≈ 45.5 µM)
- Diameter of growth inhibition zone, LC [7]: 18 ± 1.62 mm
- Diameter of growth inhibition zone, ST [8]: 10 ± 0.76 mm
- Diameter of growth inhibition zone, SP [9]: 12 ± 0.4 mm
- MIC [10]: 32 µg/mL (≈ 91.1 µM)
- Diameter of growth inhibition zone, BC [11]: 14 ± 0.9 mm
- MIC [12]: 8 µg/mL (≈ 22.8 µM)
- Diameter of growth inhibition zone, PA [13]: 18 ± 0.23 mm
- Diameter of growth inhibition zone, EC [14]: 22.8 ± 0.63 mm
- Diameter of growth inhibition zone, CA [15]: 15 ± 0.32 mm
- MIC [16]: 32 µg/mL (≈ 91.1 µM)
- MIC [17]: 16 µg/mL (≈ 45.5 µM)
- MIC [18]: 16 µg/mL (≈ 45.5 µM)
- MIC [19]: 16 µg/mL (≈ 45.5 µM)
- Diameter of growth inhibition zone, AN [20]: 11 ± 0.9 mm
- MIC [21]: 32 µg/mL (≈ 91.1 µM)

SMILES: CC1(C)S[C@@H]2[C@H](NC(=O)[C@H](N)c3ccccc3)C(=O)N2[C@H]1C(=O)O [AA, Ampicillin, reference compound]
- Diameter of growth inhibition zone, KA [3]: 17 mm
- Diameter of growth inhibition zone, SA [4]: 21 mm
- MIC [5]: 1 µg/mL (≈ 2.86 µM)
- MIC [6]: 4 µg/mL (≈ 11.4 µM)
- Diameter of growth inhibition zone, LC [7]: 20 mm
- Diameter of growth inhibition zone, ST [8]: 18 mm
- Diameter of growth inhibition zone, SP [9]: 17 mm
- Diameter of growth inhibition zone, BC [11]: 19 mm
- Diameter of growth inhibition zone, PA [13]: 17 mm
- Diameter of growth inhibition zone, EC [14]: 18 mm
- MIC [16]: 4 µg/mL (≈ 11.4 µM)
- MIC [18]: 2 µg/mL (≈ 5.72 µM)
- MIC [21]: 8 µg/mL (≈ 22.9 µM)

SMILES: Clc1ccccc1C(c1ccccc1)(c1ccccc1)n1ccnc1 [CL, Clotrimazole, reference compound]
- Diameter of growth inhibition zone, AF [1]: 22 mm
- Diameter of growth inhibition zone, CN [2]: 19 mm
- MIC [10]: 16 µg/mL (≈ 46.4 µM)
- MIC [12]: 1 µg/mL (≈ 2.9 µM)
- Diameter of growth inhibition zone, CA [15]: 24 mm
- MIC [17]: 4 µg/mL (≈ 11.6 µM)
- MIC [19]: 2 µg/mL (≈ 5.8 µM)
- Diameter of growth inhibition zone, AN [20]: 23 mm
